The source made the active and inactive calls. No cut-off for these calls is given here. Peptide text beside a SMILES is read from it. * marks the point of attachment. Palmitoyl = CCCCCCCCCCCCCCCC(=O)*

Experimental findings from ChEMBL document CHEMBL1148755, “Structural analogues of smoothened intracellular loops as potent inhibitors of Hedgehog pathway and cancer cell growth” (J Med Chem, 2007) are described below.

The subject of assay [1] is SK-MEL-2. Description: Growth inhibition of SK-Mel2 melanoma cells after 48 hrs by MTT assay. In kind it is functional, cell-based, Homo sapiens. The essentials:
(§1)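 Cells seeded at 200-400 per well in DMEM with 10% FBS and left to attach for 24 h. The next day, inhibitor in medium at 2× was added in an equal volume, and cells were incubated 48 h in a CO2 incubator. Reference plates were read at time of addition for T0 density. MTT staining was read as absorbance at 544 nm and compared with untreated control cells.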
In general terms: Tetrazolium dyes change colour on reduction, which living cells bring about.

Assay [2] relates to MCF7. Description: Growth inhibition of breast cancer MCF7 cells after 48 hrs by MTT assay. Particulars: Homo sapiens. In kind it is functional, cell-based. The essentials: as §1

As usually defined, the IC50 is the concentration that inhibits the measured activity by half. Higher therefore signals weaker potency. `CCCCCCCCCCCCCCCC(=O)N[C@@H](CC(C)C)C(=O)N[C@H](C(=O)N[C@@H](Cc1ccc(O)cc1)C(=O)N[C@@H](C)C(=O)N[C@@H](Cc1c[nH]c2ccccc12)C(=O)N[C@@H](Cc1cnc[nH]1)C(=O)N[C@H](C(=O)N[C@@H](CO)C(=O)N[C@@H](Cc1ccccc1)C(=O)N[C@@H](CCCCN)C(=O)N[C@@H](C)C(=O)N[C@@H](CC(C)C)C(=O)NCC(=O)N[C@H](C(=O)N[C@H](C(=O)N[C@@H](Cc1ccc(O)cc1)C(=O)N[C@@H](CCC(N)=O)C(=O)N1CCC[C@H]1C(=O)N[C@@H](CC(C)C)C(=O)N[C@@H](CO)C(=O)NCC(=O)N[C@@H](CCCCN)C(=O)N[C@@H](Cc1ccc(O)cc1)C(=O)N[C@@H](CO)C(=O)N[C@@H](Cc1ccc(O)cc1)C(=O)O)[C@@H](C)O)[C@@H](C)O)[C@@H](C)O)[C@@H](C)O` (Palmitoyl-LTYAWHTSFKALGTTYQPLSGKYSY-OH): in assay [1] (Homo sapiens, SK-MEL-2, 48 h), the IC50 was 450 nM. Moreover, the result in assay [2] was Active.
For `CCCCCCCCCCCCCCCC(=O)N[C@@H](CCCNC(=N)N)C(=O)NCC(=O)N[C@H](C(=O)N[C@@H](CCSC)C(=O)N[C@H](C(=O)N[C@@H](CC(C)C)C(=O)N[C@@H](Cc1ccccc1)C(=O)N[C@@H](CO)C(=O)N[C@H](C(=O)N[C@@H](CCCCN)C(=O)N[C@@H](CO)C(=O)N[C@@H](CC(N)=O)C(=O)N[C@@H](Cc1c[nH]cn1)C(=O)O)[C@@H](C)CC)[C@@H](C)O)C(C)C` (Palmitoyl-RGVMTLFSIKSNH-OH), the IC50 in assay [1] (Homo sapiens, SK-MEL-2, 48 h) was determined as 950 nM.
The same measure, in the same setting: for `CCCCCCCCCCCCCCCC(=O)N[C@@H](CCCNC(=N)N)C(=O)NCC(=O)N[C@H](C(=O)N[C@@H](CCSC)C(=O)N[C@H](C(=O)N[C@@H](CC(C)C)C(=O)N[C@@H](Cc1ccccc1)C(=O)N[C@@H](CO)C(=O)N[C@H](C(=O)N[C@@H](CCCCN)C(=O)N[C@@H](CO)C(=O)N[C@@H](CC(N)=O)C(=O)N[C@@H](Cc1c[nH]cn1)C(=O)N1CCC[C@H]1C(=O)NCC(=O)N[C@@H](CC(C)C)C(=O)N[C@@H](CC(C)C)C(=O)N[C@@H](CO)C(=O)O)[C@@H](C)CC)[C@@H](C)O)C(C)C` (Palmitoyl-RGVMTLFSIKSNHPGLLS-OH) the value was 500 nM; for `CCCCCCCCCCCCCCCC(=O)N[C@@H](CCCNC(=N)N)C(=O)NCC(=O)N[C@H](C(=O)N[C@@H](CCSC)C(=O)N[C@H](C(=O)N[C@@H](CC(C)C)C(=O)N[C@@H](Cc1ccccc1)C(=O)N[C@@H](CO)C(=O)N[C@H](C(=O)N[C@@H](CCCCN)C(=O)N[C@@H](CO)C(=O)N[C@@H](CC(N)=O)C(=O)N[C@@H](Cc1c[nH]cn1)C(=O)N1CCC[C@H]1C(=O)NCC(=O)N[C@@H](CC(C)C)C(=O)N[C@@H](CC(C)C)C(=O)N[C@@H](CO)C(=O)N[C@@H](CCC(=O)O)C(=O)N[C@@H](CCCCN)C(=O)N[C@@H](C)C(=O)O)[C@@H](C)CC)[C@@H](C)O)C(C)C` (Palmitoyl-RGVMTLFSIKSNHPGLLSEKA-OH), 500 nM.
Turning to `CCCCCCCCCCCCCCCC(=O)N[C@@H](CCCNC(=N)N)C(=O)NCC(=O)N[C@H](C(=O)N[C@@H](CCSC)C(=O)N[C@H](C(=O)N[C@@H](CC(C)C)C(=O)N[C@@H](Cc1ccccc1)C(=O)N[C@@H](CO)C(=O)N[C@H](C(=O)N[C@@H](CCCCN)C(=O)N[C@@H](CO)C(=O)N[C@@H](CC(N)=O)C(=O)N[C@@H](Cc1c[nH]cn1)C(=O)N1CCC[C@H]1C(=O)NCC(=O)N[C@@H](CC(C)C)C(=O)N[C@@H](CC(C)C)C(=O)N[C@@H](CO)C(=O)N[C@@H](CCC(=O)O)C(=O)N[C@@H](CCCCN)C(=O)N[C@@H](C)C(=O)N[C@@H](C)C(=O)N[C@@H](CO)C(=O)N[C@@H](CCCCN)C(=O)N[C@H](C(=O)N[C@@H](CC(N)=O)C(=O)N[C@@H](CCC(=O)O)C(=O)N[C@H](C(=O)N[C@@H](CCSC)C(=O)N[C@@H](CC(C)C)C(=O)O)[C@@H](C)O)[C@@H](C)CC)[C@@H](C)CC)[C@@H](C)O)C(C)C` (Palmitoyl-RGVMTLFSIKSNHPGLLSEKAASKINETML-OH), the IC50 in assay [1] (Homo sapiens, SK-MEL-2, 48 h) worked out at 640 nM. The outcome in assay [2] was Active.
With `CCCCCCCCCCCCCCCC(=O)N[C@H](C(=O)N[C@@H](Cc1ccccc1)C(=O)N[C@H](C(=O)N[C@@H](C)C(=O)N[C@@H](CC(=O)O)C(=O)N[C@@H](Cc1c[nH]c2ccccc12)C(=O)N[C@@H](CCCNC(=N)N)C(=O)N[C@@H](CC(N)=O)C(=O)N[C@@H](CO)C(=O)N[C@@H](CC(N)=O)C(=O)N[C@@H](CCCNC(=N)N)C(=O)N[C@@H](Cc1ccc(O)cc1)C(=O)O)C(C)C)[C@@H](C)O` (Palmitoyl-TFVADWRNSNRY-OH), in assay [2], the result was Active.
As for `CCCCCCCCCCCCCCCC(=O)N[C@H](C(=O)N[C@@H](Cc1ccc(O)cc1)C(=O)N[C@@H](C)C(=O)N[C@@H](Cc1c[nH]c2ccccc12)C(=O)N[C@@H](Cc1cnc[nH]1)C(=O)N[C@H](C(=O)N[C@@H](CO)C(=O)N[C@@H](Cc1ccccc1)C(=O)N[C@@H](CCCCN)C(=O)N[C@@H](C)C(=O)N[C@@H](CC(C)C)C(=O)O)[C@@H](C)O)[C@@H](C)O` (Palmitoyl-TYAWHTSFKAL-OH), the 50% inhibitory concentration (IC50) in assay [1] (Homo sapiens, SK-MEL-2, 48 h) worked out at 700 nM.
For `CCCCCCCCCCCCCCCC(=O)NCCCC[C@H](NC(=O)[C@H](CCCNC(=N)N)NC(=O)[C@H](CC(C)C)NC(=O)[C@H](CCSC)NC(=O)[C@@H](NC(=O)[C@H](CCC(=O)O)NC(=O)[C@H](CC(N)=O)NC(=O)[C@@H](NC(=O)[C@H](CCCCN)NC(=O)[C@H](CO)NC(=O)[C@H](C)NC(=O)[C@H](C)NC(=O)[C@H](CCCCN)NC(=O)[C@H](CCC(=O)O)NC(=O)[C@H](CO)NC(=O)[C@H](CC(C)C)NC(=O)[C@H](CC(C)C)NC(C)=O)[C@@H](C)CC)[C@@H](C)O)C(=O)O` (stereo in doubt; form 1), it took 800 nM to reach half-maximal inhibition in assay [1] (sk-mel-2) (IC50).
On to `CCCCCCCCCCCCCCCC(=O)NCCCC[C@H](NC(=O)[C@H](CCCNC(=N)N)NC(=O)[C@H](CC(C)C)NC(=O)[C@H](CCSC)NC(=O)[C@@H](NC(=O)[C@H](CCC(=O)O)NC(=O)[C@H](CC(N)=O)NC(=O)[C@@H](NC(=O)[C@H](CCCCN)NC(=O)[C@H](CO)NC(=O)[C@H](C)NC(=O)[C@H](C)NC(=O)[C@H](CCCCN)NC(=O)[C@H](CCC(=O)O)NC(=O)[C@H](CO)NC(=O)[C@H](CC(C)C)NC(=O)[C@H](CC(C)C)NC(C)=O)[C@@H](C)CC)[C@@H](C)O)C(=O)O` (stereo in doubt; form 2), for which, in assay [1] (Homo sapiens, SK-MEL-2, 48 h), inhibition was half-maximal at 1330 nM (IC50).
On the same count and under the same terms, the result for Ac-LTYAWHTSFKAL-OH reads greater than 10000 nM; that for Ac-TYAWHTSFKA-OH, 2800 nM; that for H-VWFVVLTYAWHTSFKAL-OH, greater than 5000 nM.
In assay [1] (Homo sapiens, SK-MEL-2, 48 h), H-WFVVLTYAWHTSFKAL-OH returned an IC50 greater than 5000 nM.
